Results from ChEMBL document CHEMBL1133703, “Inhibitors of topoisomerase II based on the benzodiimidazole and dipyrroloimidazobenzimidazole ring systems: controlling DT-diaphorase reductive inactivation with steric bulk” (2000).

Key:
Type in all cases: functional
Details in all cases: Homo sapiens
[1] = test system: NSCLC; assay: Lethal concentration was determined against NSC lung cancer cell line
In short: (§1)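 NCI 60-cell-line in vitro screen run at the National Cancer Institute on a submitted sample of about 5 mg. The screen yields mean graph data: LC50 (50% lethal concentration), GI50 and TGI. The LC50 values reported are averages over the cell lines of each cancer type.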

[2] = test system: Panel leukemia (Carcinoma cell lines); assay: Lethal concentration was determined against Leukemia cell line; in short: as §1
[3] = test system: Renal cancer cell line; assay: Lethal concentration was determined against Renal cancer cell line; in short: as §1
[4] = test system: Ovarian carcinoma cell; assay: Lethal concentration was determined against Ovarian cancer cell line; in short: as §1
[5] = test system: Melanoma cell; assay: Lethal concentration was determined against Melanoma cell line; in short: as §1
[6] = test system: CNS carcinoma cell; assay: Lethal concentration was determined against CNS cancer cell line; in short: as §1
[7] = test system: Colon carcinoma cell; assay: Lethal concentration was determined against Colon cancer cell line; in short: as §1

Row | Compound | LC50 [1] | LC50 (50% lethal concentration) [2] | LC50 (50% lethal concentration) [3] | LC50 (50% lethal concentration) [4] | LC50 (50% lethal concentration) [5] | LC50 [6] | LC50 [7]
1 | Cn1c(CCl)nc2c1C(=O)c1c(nc(CCl)n1C)C2=O | 4.47 µM | 4.37 µM | 6.31 µM | 10 µM | 5.01 µM | 5.01 µM | 
2 | Cc1nc2c(n1C)C(=O)c1c(nc(CCl)n1C)C2=O | 12.3 µM | 12.9 µM | 15.8 µM | 25.1 µM | 5.89 µM | 15.8 µM | 6.31 µM
3 | CC(=O)NC1=C(C)C(=O)c2c(nc3n2CCC3OC(C)=O)C1=O (centres undefined) | 20 µM | 100 µM | 15.8 µM | 15.8 µM | 12.6 µM | 25.1 µM | 31.6 µM
4 | O=C1c2nc3n(c2C(=O)c2c1nc1n2CCC1)CCC3 | 39.8 µM | 100 µM | 79.4 µM | 50.1 µM | 15.8 µM | 63.1 µM | 50.1 µM
5 | CC(=O)OC1CCn2c1nc1c2C(=O)c2c(nc3n2CCC3OC(C)=O)C1=O (centres undefined) | 3.98 µM | 2.51 µM | 6.31 µM | 3.98 µM | 2.57 µM | 3.16 µM | 3.8 µM
